What was measured:
Histamine H2 receptor [1] = target: T1, Histamine H2 receptor (Cavia porcellus, UniProt P47747); experiment: Antagonistic activity against H2 receptor in guinea pig was evaluated
Summary of the method: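 Isolated guinea pig atrium preparation loaded with 400-mg tension, with propranolol (0.5 μM) present throughout. Histamine concentration-response curves were run with and without several antagonist concentrations (B). The dose ratio x was taken from histamine concentrations giving half-maximal responses. K_B was calculated as B/(x − 1), and pA2 = −log K_B.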

Histamine H2 receptor [2] = target: T1, Histamine H2 receptor; experiment: Antagonistic activity against H2 receptor in guinea pig.

T1 sequence (P47747 whole entry): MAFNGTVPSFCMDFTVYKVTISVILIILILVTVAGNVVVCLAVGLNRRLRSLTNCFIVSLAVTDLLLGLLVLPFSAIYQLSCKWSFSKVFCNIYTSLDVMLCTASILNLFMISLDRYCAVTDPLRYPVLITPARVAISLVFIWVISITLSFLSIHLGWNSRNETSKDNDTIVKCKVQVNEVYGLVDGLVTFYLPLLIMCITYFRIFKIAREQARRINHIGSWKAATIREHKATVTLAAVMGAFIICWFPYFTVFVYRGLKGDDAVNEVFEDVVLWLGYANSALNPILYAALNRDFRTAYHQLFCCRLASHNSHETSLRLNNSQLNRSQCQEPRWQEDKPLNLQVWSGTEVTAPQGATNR

Row | Kd (Histamine H2 receptor [1]) [µM] | Kd (Histamine H2 receptor [2]) [µM] | Compound
1 | 17.8 |  | CSC(=NCCSCc1[nH]cnc1C)NCCCc1cnc[nH]1
2 |  | 1.58 | Cc1nc[nH]c1CSCCNC(=N)NCCCc1cn(C)cn1

Source: BindingDB's records for doi:10.1021/jm00148a007 (1985)
